Experimental data as given in ChEMBL document CHEMBL3627613, “4-Aminoquinoline derivatives as novel Mycobacterium tuberculosis GyrB inhibitors: Structural optimization, synthesis and biological evaluation” (Eur J Med Chem, 2015).
Values after ≈ are worked out from the molar mass of the structure shown. Active and inactive are the calls of the source. The rule behind the calls is not given here.

How the values were obtained:
[1] = target: DNA gyrase subunit B (Escherichia coli) (UniProt P0AES6); assay: Inhibition of Escherichia coli Inspiralis DNA gyrase B assessed as reduction in ATPase activity at 100 uM incubated for 100 mins by inorganic phosphate detection assay
[2] = system: Mycobacterium tuberculosis; assay: Antimycobacterial activity against Mycobacterium tuberculosis H37Rv assessed as growth inhibition incubated for 7 days by microplate alamar blue assay; assay type: functional; details: 168 h
Method in brief: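 M. tuberculosis H37Rv inoculum from fresh LJ medium, resuspended in 7H9 broth (0.1% casitone, 0.5% glycerol, OADC), set to McFarland No. 1 and diluted 1:20. Two-fold serial compound dilutions in 7H9-S, with growth and sterile controls. Incubated 7 days at 37 °C, then alamar blue overnight. MIC is the lowest concentration preventing the blue-to-pink colour change.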

[3] = target: DNA gyrase subunit B (Mycobacterium smegmatis, UniProt P0C559); assay: Inhibition of Mycobacterium smegmatis DNA gyrase B expressed in Escherichia coli BL21 (DE3) pLysS cells assessed as reduction in ATPase activity incubated for 100 mins by inorganic phosphate detection assay; design: species or system Mycolicibacterium smegmatis
[4] = target: DNA gyrase subunit B (Staphylococcus aureus) (UniProt P0A0K8); assay: Inhibition of Staphylococcus aureus DNA gyrase B assessed as reduction in ATPase activity at 100 uM incubated for 100 mins by inorganic phosphate detection assay
[5] = Cytotoxicity against mouse RAW264.7 cells assessed as inhibition of cell viability at 50 uM incubated for 48 hrs at 37 degC by MTT assay relative to control; assay type: cell-based; details: read-out: INH
Method in brief: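 RAW 264.7 mouse macrophages, 5×10^5 cells per well, exposed to compound for 48 h at 37 °C under 5% CO2. MTT added 4 h before the end. Formazan dissolved in DMSO and absorbance read at 560 nm against blank. Triplicates, run twice.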

[6] = target: DNA gyrase subunit B (Mycobacterium smegmatis) (UniProt P0C559); assay: Binding affinity to Mycobacterium smegmatis DNA gyrase B assessed as changing in melting temperature of the protein-ligand complex by differential scanning fluorometry; details: Mycolicibacterium smegmatis
Method in brief: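 His-tagged M. smegmatis GyrB expressed in E. coli BL21(DE3)pLysS and Ni-NTA purified, used at 2 mg/mL. Native protein and protein-ligand complex heated from 25 to 95 °C in 0.1 °C steps with 50X SYPRO orange. Read-out is the Tm shift of the complex relative to native protein.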

[7] = target: DNA gyrase subunit A/DNA gyrase subunit B (Mycobacterium tuberculosis (strain ATCC 25618 / H37Rv), UniProt P9WG45+P9WG47); assay: Inhibition of DNA gyrase GyrA/GyrB in Mycobacterium tuberculosis incubated for 30 mins assessed as reduction in supercoiling of relaxed relaxed pBR322 DNA by ethidium bromide staining based agarose gel electrophoresis method
DNA gyrase subunit A/DNA gyrase subunit B, sequence (P9WG45 whole entry): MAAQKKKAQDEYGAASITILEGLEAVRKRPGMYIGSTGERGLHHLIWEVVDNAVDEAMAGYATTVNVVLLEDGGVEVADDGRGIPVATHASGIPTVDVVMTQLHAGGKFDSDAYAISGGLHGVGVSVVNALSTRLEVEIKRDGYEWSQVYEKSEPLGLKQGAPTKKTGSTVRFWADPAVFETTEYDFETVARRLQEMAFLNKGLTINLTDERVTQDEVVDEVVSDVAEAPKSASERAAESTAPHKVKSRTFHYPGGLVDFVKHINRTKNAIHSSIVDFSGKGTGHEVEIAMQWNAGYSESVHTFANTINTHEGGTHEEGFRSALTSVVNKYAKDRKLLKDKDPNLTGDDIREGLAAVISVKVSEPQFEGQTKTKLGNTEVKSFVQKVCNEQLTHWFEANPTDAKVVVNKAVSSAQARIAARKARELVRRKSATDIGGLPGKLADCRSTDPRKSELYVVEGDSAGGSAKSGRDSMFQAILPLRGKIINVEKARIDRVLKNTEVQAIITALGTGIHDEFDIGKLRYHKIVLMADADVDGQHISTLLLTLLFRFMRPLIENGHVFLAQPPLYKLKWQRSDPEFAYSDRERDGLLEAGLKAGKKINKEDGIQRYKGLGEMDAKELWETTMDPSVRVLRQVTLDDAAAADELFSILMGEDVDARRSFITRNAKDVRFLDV
DNA gyrase subunit A/DNA gyrase subunit B, sequence (P9WG47 whole entry): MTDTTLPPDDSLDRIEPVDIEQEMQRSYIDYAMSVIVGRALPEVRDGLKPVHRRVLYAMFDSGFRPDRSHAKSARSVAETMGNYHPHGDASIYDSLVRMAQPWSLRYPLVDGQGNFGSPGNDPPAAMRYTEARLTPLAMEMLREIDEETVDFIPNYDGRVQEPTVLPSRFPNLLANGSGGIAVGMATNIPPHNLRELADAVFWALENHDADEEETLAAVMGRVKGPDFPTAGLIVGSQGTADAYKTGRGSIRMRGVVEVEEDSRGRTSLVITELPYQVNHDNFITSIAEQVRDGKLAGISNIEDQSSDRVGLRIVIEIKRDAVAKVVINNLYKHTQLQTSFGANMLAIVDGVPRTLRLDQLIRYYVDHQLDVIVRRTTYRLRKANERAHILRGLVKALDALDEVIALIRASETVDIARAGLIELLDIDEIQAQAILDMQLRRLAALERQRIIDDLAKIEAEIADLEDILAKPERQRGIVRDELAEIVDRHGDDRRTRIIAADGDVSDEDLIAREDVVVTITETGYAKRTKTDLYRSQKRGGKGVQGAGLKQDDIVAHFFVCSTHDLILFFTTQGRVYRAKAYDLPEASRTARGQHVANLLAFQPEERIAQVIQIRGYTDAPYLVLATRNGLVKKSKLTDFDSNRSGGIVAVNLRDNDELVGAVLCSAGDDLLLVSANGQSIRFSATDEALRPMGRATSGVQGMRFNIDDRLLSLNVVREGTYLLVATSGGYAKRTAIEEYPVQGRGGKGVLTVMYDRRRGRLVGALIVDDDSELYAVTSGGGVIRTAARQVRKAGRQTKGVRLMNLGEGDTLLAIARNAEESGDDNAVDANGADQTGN

DNA gyrase subunit B, sequence (P0C559 whole entry): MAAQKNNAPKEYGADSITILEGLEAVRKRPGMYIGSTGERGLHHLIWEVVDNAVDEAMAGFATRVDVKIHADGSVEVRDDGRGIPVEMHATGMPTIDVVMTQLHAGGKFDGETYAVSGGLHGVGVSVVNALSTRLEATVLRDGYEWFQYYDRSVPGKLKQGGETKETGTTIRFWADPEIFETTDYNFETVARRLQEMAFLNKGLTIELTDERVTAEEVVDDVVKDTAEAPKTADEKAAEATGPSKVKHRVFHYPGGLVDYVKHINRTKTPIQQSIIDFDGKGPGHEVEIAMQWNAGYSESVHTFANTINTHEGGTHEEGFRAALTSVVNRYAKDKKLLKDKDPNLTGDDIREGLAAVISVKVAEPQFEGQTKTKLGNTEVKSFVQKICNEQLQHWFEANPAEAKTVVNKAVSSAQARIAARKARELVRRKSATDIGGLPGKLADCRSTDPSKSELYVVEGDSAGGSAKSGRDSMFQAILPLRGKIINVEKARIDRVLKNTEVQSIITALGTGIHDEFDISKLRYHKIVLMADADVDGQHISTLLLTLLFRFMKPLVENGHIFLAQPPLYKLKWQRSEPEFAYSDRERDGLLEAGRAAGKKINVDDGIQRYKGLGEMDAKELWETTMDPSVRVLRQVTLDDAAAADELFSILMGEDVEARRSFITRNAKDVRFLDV
DNA gyrase subunit B (Staphylococcus aureus), sequence (P0A0K8 2-644 limits assumed): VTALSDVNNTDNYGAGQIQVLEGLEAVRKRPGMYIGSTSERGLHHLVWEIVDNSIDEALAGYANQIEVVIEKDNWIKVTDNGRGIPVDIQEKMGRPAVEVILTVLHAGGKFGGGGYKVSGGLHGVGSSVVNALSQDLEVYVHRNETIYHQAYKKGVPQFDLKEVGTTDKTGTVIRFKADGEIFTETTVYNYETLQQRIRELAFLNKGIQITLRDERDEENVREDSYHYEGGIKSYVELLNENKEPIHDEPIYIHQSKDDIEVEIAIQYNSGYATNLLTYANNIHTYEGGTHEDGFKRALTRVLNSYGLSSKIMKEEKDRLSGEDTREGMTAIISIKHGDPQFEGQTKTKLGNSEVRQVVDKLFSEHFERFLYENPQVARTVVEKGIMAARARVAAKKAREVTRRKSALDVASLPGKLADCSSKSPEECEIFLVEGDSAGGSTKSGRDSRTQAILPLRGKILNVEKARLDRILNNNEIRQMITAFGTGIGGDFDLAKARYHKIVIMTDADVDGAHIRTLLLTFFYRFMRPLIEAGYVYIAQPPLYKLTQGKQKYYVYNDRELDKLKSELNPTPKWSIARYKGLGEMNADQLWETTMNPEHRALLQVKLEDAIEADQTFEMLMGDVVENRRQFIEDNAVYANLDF
DNA gyrase subunit B (Mycobacterium smegmatis), sequence (P0C559 2-675 limits assumed): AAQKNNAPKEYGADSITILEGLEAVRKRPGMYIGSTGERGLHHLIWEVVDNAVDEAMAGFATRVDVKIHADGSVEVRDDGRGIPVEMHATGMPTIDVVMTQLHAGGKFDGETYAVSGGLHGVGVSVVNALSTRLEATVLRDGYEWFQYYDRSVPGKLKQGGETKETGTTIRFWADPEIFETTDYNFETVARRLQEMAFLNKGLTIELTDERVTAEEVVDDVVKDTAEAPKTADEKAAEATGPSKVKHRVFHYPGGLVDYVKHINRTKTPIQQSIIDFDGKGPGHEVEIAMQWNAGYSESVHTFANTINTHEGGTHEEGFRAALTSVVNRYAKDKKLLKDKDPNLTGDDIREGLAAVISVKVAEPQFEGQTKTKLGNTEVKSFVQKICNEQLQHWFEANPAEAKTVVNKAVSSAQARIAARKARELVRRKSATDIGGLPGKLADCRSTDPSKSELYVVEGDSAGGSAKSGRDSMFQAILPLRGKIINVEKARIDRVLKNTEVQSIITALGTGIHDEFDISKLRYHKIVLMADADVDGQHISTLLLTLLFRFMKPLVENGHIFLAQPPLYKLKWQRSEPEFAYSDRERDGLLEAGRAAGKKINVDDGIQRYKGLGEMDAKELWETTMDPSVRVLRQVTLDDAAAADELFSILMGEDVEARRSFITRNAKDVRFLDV

Structure (SMILES): CCN1CCN(CCCOc2ccc(Nc3c(C(=O)O)cnc4ccc(OC)cc34)cc2)CC1
- inhibition [1]: inactive
- MIC [2]: 3.3 µM (≈ 1.53 µg/mL)
- IC50 [3]: 860 nM
- inhibition [4]: inactive
- cytotoxicity at 48 h, 50 µM [5]: 0.66%
- ΔTm [6]: 3.3 °C
- IC50 [7]: 630 nM
